A short description of this data set: Toxicity liver stage against HepG2, at 10uM. The format is cell-based. Further details: test concentration 10 uM, cell line HepG2-A16-CD81EGFP. Conditions: human, HepG2-A16-CD81EGFP cells; read-out: INHIBITION
Put shortly:
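Uninfected HepG2-A16-CD81EGFP cells, 3 × 10^3 per well, 1536-well, plated on prespotted compound at 10 μM final, parasite-free screening media added to match infected plates; puromycin 10 μM positive, DMSO 0.5% negative; run in parallel with 48 h PbLuc assay at 37 °C, 5% CO2; viability by CellTiter-Glo luminescence, normalized to controls.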
Consider `O=C(C1CC1)N1C[C@@H](F)[C@@H](OCc2nc3cc(F)ccc3[nH]2)C1`, for which the cytotoxicity at 10 µM is -6.92%.

As for `CC[C@H]1CN2CC[C@H]1C[C@@H]2CNC(=O)NC1CCCCC1`, the cytotoxicity at 10 µM is 0.91%.

As for `CC[C@H]1CN(C(=O)C(C)(C)C)CC[C@H]1CC(=O)O`, the cytotoxicity at 10 µM was -0.61%. For `CC(=O)c1cc2ncc(C(=O)NC3CCCC3)cc2[nH]1` the value was -1.98%; for `C[C@H](NC(=O)N1CCN(c2ccc(Cl)cc2)CC1)C(=O)N1CCSCC1`, -6.3%. As for `CCOc1ccc(S(=O)(=O)NCCc2ccc(N(C)C)cc2)cc1C`, the figure is -6.48%.

As to `Cn1ncc2c1NC(=O)CSC2c1ccccc1Cl` (stereo not drawn), the cytotoxicity at 10 µM was determined as 5.81%. For `Cc1ccc(CS(=O)(=O)N2CC[C@H]3[C@H]2CCN3C)cc1` the value was -11.6%; for `COCC1CC2(CCN(C(=O)c3occc3C)CC2)CO1` (stereo not drawn), 0.982%; for `Cc1nn(C)c2cn(CC(=O)N3CCc4ccccc4C3)nc12`, 8.41%. For `CCN(Cc1c(C)nn(CC)c1C)S(=O)(=O)c1cn(C)nc1C` the value was 7.36%; for `Cc1cc2ccccc2n1CC(=O)NCC(=O)N1CCOCC1`, -7.7%.

`CNc1cncc(C2CCN(C(=O)c3cnco3)CC2)n1`: the cytotoxicity at 10 µM is -5.68%. As for `CC(NC(=O)CCn1c(=O)oc2ccccc21)c1ccccn1` (stereo not drawn), the figure is -3.34%.

Regarding `CN(C)Cc1ccnc(C2CN(Cc3c(F)cccc3F)CCO2)n1` (stereo not drawn), the cytotoxicity at 10 µM is -3.14%. For `Cn1cc(CN2CCC(c3[nH]ncc3S(C)(=O)=O)C2)cn1` (stereo not drawn) the value was -4.55%; for `CN1CCCCC12Cc1ccccc1CN(C(=O)C1CCCC1)C2` (stereo not drawn), 2.88%; for `CSCC(=O)NC1(c2cccc(Cl)c2)CC1`, -1.54%. For `COCCn1c(C(=O)NC(C(N)=O)C(C)C)cc2ccccc21` (stereo not drawn) the value was 9.73%. For `CCOC1CCCN(C(=O)CCOc2ccc(C)cc2OC)C1` (stereo not drawn) the value was -9.22%; for `COc1ncccc1CNC(=O)N(Cc1ccccc1F)C1CC1`, 2.99%; for `CN(CC(N)=O)C(=O)c1cc(Cl)c(Cl)n1C`, 8.56%. Regarding `CCc1cccc(C)c1NC(=O)C1CC(=O)N(Cc2ccccn2)C1` (stereo not drawn), the cytotoxicity at 10 µM turned out to be 1.09%. As for `Cc1nn(C(C)C)c(C)c1S(=O)(=O)Nc1cccc(F)c1`, the figure is -0.335%; as for `Cc1cc(NCC(=O)N(C)CC(F)(F)F)c(C(N)=O)cc1F`, -2.91%; as for `NC(=O)C1CCCN1C1CCN(C(=O)c2cccc3c2OCO3)CC1` (stereo not drawn), -0.353%. For `c1ccc(N(CCn2cncn2)CC2CC2)cc1` the value was 3.04%; for `CC(C)=CCN1CCN(C(=O)C2CCS(=O)(=O)C2)CC1` (stereo not drawn), -90.5%; for `Cc1n[nH]c(C)c1NC(=O)NCc1ccccn1`, 1.85%. As to `CCC1COCCN1C(=O)NCc1nccn1CC(C)C` (stereo not drawn), the cytotoxicity at 10 µM was -3.36%. Take `OC(COCc1cccs1)Cn1cc(-n2cccc2)cn1` (stereo not drawn): the cytotoxicity at 10 µM stood at 0.12%. For `N#Cc1ccc(NC2CCN(CC(F)F)CC2)c(F)c1` the value was -5.3%. For `NCC1(c2cccc(C(F)(F)F)c2)CCOCC1`, the cytotoxicity at 10 µM was -11.1%. For `O=C(NCCCO)Nc1cccc(Cl)c1F` the value was 2.79%; for `O=C(Nc1nncs1)NC1CCc2ccccc21` (stereo not drawn), -10%.

Turning to `O=C1N(Cc2cccc(F)c2)CCC12CCCN(c1ncc(F)cn1)C2` (stereo not drawn), the cytotoxicity at 10 µM came out at 0.797%.

On to `CC[C@@H](C)[C@@H](N)C(=O)Nc1cccc(-c2cnc(N(C)CCO)nc2)c1`, for which the cytotoxicity at 10 µM is -5.89%.

In the case of `C[C@@H]1CN(c2nc(N)nc3c2CCC3)C[C@]1(C)O`, the cytotoxicity at 10 µM was 4.6%.

Regarding `CC(C)[C@@H]1CN(C(=O)CCn2ccccc2=O)C[C@H]1NS(C)(=O)=O`, the cytotoxicity at 10 µM came out at 6.2%. For `CCOCc1nc(-c2ccc(F)cc2Cl)n(C2CCN(C)CC2)n1` the value was 0.0453%. Take `CCCc1cc(C(=O)N2CC(c3ccncc3)C2)ccn1`: the cytotoxicity at 10 µM was 2.36%. `COc1ccc(N2CCN(C(=O)Cn3nc(C)c(C)c3C)C(C)C2)cc1` (stereo not drawn): the cytotoxicity at 10 µM is -4.33%. As for `COCCc1noc(-c2cn(CCc3ccccc3)nn2)n1`, the figure is -2.56%; as for `CN(C)CC1(O)CCCN(C(=O)CCc2nc3cccnc3n2C)C1` (stereo not drawn), 0.0448%; as for `CSCCC(=O)N1CCC(CCC(=O)NCC2CCCO2)CC1` (stereo not drawn), 10.7%.

For the molecule `COCc1cc(N2CCOC(c3ccc(Cl)cc3)C2)ncn1` (stereo not drawn), the cytotoxicity at 10 µM worked out at 1.92%.

For `Cc1cc(N2CCC(N3CCOCC3)C2)n2nc(C)c(C)c2n1` (stereo not drawn), the cytotoxicity at 10 µM was found to be 3.9%. For `N[C@@H]1c2ccccc2C2(CCN(C(=O)c3cncc(Cl)c3)CC2)[C@H]1O` the value was -2.78%. As for `Cc1ccc(CN(C)C(C(=O)O)c2ccc3c(c2)OCO3)o1` (stereo not drawn), the figure is 6.35%; as for `CCc1nnc(N[C@H](C)c2cccc(OC)c2)o1`, 1.35%; as for `CCOCCn1nc(C2CCNCC2)n(Cc2ccccc2)c1=O`, 4.08%. For `C[C@@H]1CN(CCC(=O)N(C)Cc2ccccc2)C[C@@]1(O)C1CCC1`, the cytotoxicity at 10 µM was -6.95%.

In the case of `Cc1cc(C(=O)N2CCCC(c3nccn3Cc3ccncc3)C2)no1` (stereo not drawn), the cytotoxicity at 10 µM worked out at 0.471%. As for `CSCC(=O)N1CCC(c2nccn2Cc2cscn2)CC1`, the figure is -6.6%; as for `Cn1ncc(N2CCC(CNC(=O)[C@@H](N)C3CCCCC3)CC2)cc1=O`, 12.7%.

As for `CCc1cnc(C)nc1NCCN1CCC(O)CC1`, the cytotoxicity at 10 µM was found to be 1.78%. In the case of `Cc1cccc(-n2c(C)cc(=O)[nH]c2=O)c1C`, the cytotoxicity at 10 µM was -2%. As for `CC1CCN(C(=O)c2cccc(CN3CCOCC3)c2)CC1`, the figure is 8.07%; as for `CSc1ncc(C(=O)N2C[C@@H](NC(C)=O)[C@H](c3ccc(C)cc3)C2)cn1`, -0.645%; as for `COCCN(C)CCN1CC2(CCN(C3CCCOC3)CC2)OC1=O` (stereo not drawn), -11%.

For `CN1CC(c2ccccc2)CC12CCN(C(=O)c1cncc(Cl)c1)CC2` (stereo not drawn), the cytotoxicity at 10 µM is -12.6%. For `CCN1CCC2(CCC1=O)CN(c1ccnc(SC)n1)CCN2C` (stereo not drawn) the value was 17.7%; for `CCSCC(C)NCc1nncn1C1CCCCC1` (stereo not drawn), 15.3%. Consider `Cc1[nH]ccc1C(=O)N1CCC(c2nnc(Cn3ccnc3)n2C)CC1`, for which the cytotoxicity at 10 µM was -9.61%. For `CCn1cc(CNC2CC(=O)N(CCc3cccc(Cl)c3)C2)cn1` (stereo not drawn) the value was -8.54%; for `Cc1nn(CC(=O)n2cccn2)c(C)c1I`, -11.5%; for `COc1c(C2CCCN2C(=O)c2sc(C)nc2C)c(C)nn1C` (stereo not drawn), 3.62%.

Consider `Cc1ncc(CN2CCN(c3ccc4nncn4n3)C(C)C2)s1` (stereo not drawn), for which the cytotoxicity at 10 µM is -9.04%. As to `O=C(Cc1cccc(O)c1)NCCCNC(=O)c1cccc(F)c1`, the cytotoxicity at 10 µM amounted to 1.65%.

With `Cc1cc(C)n(CC2CN(CC(=O)NC3CCCCC3)CCO2)n1` (stereo not drawn), the cytotoxicity at 10 µM is -5.17%. As for `Cc1nc(C2CCCN(C(=O)c3ccc(OCC4CC4)nc3)C2)no1` (stereo not drawn), the figure is -4.41%. `c1ccc(OCC2CC2)c(CNC2CCc3ncnn3C2)c1` (stereo not drawn): the cytotoxicity at 10 µM is -6.72%. As for `CCNC(c1ccc(C(C)C)cc1)c1cccnc1` (stereo not drawn), the figure is -1.66%; as for `O=C(c1cnc(C2CC2)s1)N1CCCC1Cn1cccn1` (stereo not drawn), -5.09%; as for `Cc1nc(C)n(C2CCCN(C(=O)c3cn4c(C)cccc4n3)C2)n1` (stereo not drawn), -7.72%.

In the case of `CC(C)(C)c1noc(CN2CCN(C(=O)c3cccs3)CC2)n1`, the cytotoxicity at 10 µM is -5.82%. Take `Cc1nn(-c2ccccc2)c(C)c1CNC1CCc2ncnn2C1` (stereo not drawn): the cytotoxicity at 10 µM came to 2.87%.

As for `Cc1cc(C)n(CC2CN(Cc3nnsc3Cl)CCO2)n1` (stereo not drawn), the cytotoxicity at 10 µM was 1.46%. As for `CC(C(=O)NCCOc1ccc2c(c1)OCO2)n1cncn1` (stereo not drawn), the cytotoxicity at 10 µM is -4.33%. As for `CC(=O)Nc1nc(C(=O)N2CCCC2c2ccccc2C)cs1` (stereo not drawn), the figure is -2.27%; as for `Cn1ncc(NCc2cc(F)cc(F)c2)c(Cl)c1=O`, 6.69%; as for `O=C(CNCCn1cccn1)NCC1(c2ccccc2)CC1`, 3.15%. For `Cn1ncc2c1CCCC2NCc1ccc(Cl)s1` (stereo not drawn) the value was 7.6%. As for `CC(O)CN(CC(=O)NC(=O)NCC(F)(F)F)c1ccccc1` (stereo not drawn), the figure is 1.15%; as for `Cc1nnc(N2CCC(CS(N)(=O)=O)CC2)c(C#N)c1C`, 2.12%; as for `COCc1cccc(NS(=O)(=O)c2cc(C(=O)O)cs2)c1`, -4.69%. In the case of `Cn1nccc1C(=O)N1CCC2(CC1)COC(COc1ccccn1)C2` (stereo not drawn), the cytotoxicity at 10 µM was -7.18%. As for `Cc1cccc(Cn2c3c(ccc2=O)CCN(Cc2ccoc2)CC3)n1`, the figure is -11.5%; as for `O=c1ccc2c(n1CCN1CCCC1)CCN(Cc1ccoc1)CC2`, -8.97%; as for `Cn1cc(N2C(=O)CC[C@@H]3[C@H]2CCN3CC2CCOCC2)cn1`, 7.86%.

Turning to `CNCc1nc(-c2ccc3c(c2)OCO3)c[nH]1`, the cytotoxicity at 10 µM was determined as 3.44%. Regarding `CNC(=O)[C@@H]1CCO[C@@H]2CCN(CCc3ccccc3)C[C@H]21`, the cytotoxicity at 10 µM came to 2.55%. As for `CC(C)N(C)Cc1cnc2n1CCN(CCc1ccccc1)C2`, the figure is -4.58%. For `c1cc2nc(C3CCN(CC4CC4)CC3)nn2cc1N1CCCC1` the value was -8.13%; for `Cn1cc(CN2C[C@H]3CCC[C@@]3(COCC3CC3)C2)cn1`, -97.8%.

With `N#Cc1cccc(CN2C[C@@H]3CN(c4ncccn4)C[C@@H]3C2)c1`, the cytotoxicity at 10 µM is 8.04%.

Take `CNC(=O)[C@H]1C[C@H]2CN(Cc3ccc(OC)cc3)C[C@@H]1O2`: the cytotoxicity at 10 µM was 3.02%. For `CN1CCCCc2c1nc1c(c2N)CCC1` the value was 8.45%.

These data come from ChEMBL document CHEMBL4513216, “Probing the Open Global Health Chemical Diversity Library for Multistage-Active Starting Points for Next-Generation Antimalarials” (ACS Infect Dis, 2020).
